Experimental data taken from ChEMBL document CHEMBL3259629, “Discovery and optimization of piperidyl-1,2,3-triazole ureas as potent, selective, and in vivo-active inhibitors of α/β-hydrolase domain containing 6 (ABHD6)” (J Med Chem, 2013).

Columns and labels:
[1] = target: T1, Diacylglycerol lipase-beta (Mus musculus) (UniProt Q91WC9); test: Inhibition of FP-rhodamine-labelled recombinant mouse DAGLbeta expressed in HEK293T cells at 1 uM preincubated for 30 mins followed by FP-rhodamine labelling measured after 30 mins by gel-based competitive ABPP assay; assay type: cell-based; settings: HEK-293T
T1 sequence (whole entry): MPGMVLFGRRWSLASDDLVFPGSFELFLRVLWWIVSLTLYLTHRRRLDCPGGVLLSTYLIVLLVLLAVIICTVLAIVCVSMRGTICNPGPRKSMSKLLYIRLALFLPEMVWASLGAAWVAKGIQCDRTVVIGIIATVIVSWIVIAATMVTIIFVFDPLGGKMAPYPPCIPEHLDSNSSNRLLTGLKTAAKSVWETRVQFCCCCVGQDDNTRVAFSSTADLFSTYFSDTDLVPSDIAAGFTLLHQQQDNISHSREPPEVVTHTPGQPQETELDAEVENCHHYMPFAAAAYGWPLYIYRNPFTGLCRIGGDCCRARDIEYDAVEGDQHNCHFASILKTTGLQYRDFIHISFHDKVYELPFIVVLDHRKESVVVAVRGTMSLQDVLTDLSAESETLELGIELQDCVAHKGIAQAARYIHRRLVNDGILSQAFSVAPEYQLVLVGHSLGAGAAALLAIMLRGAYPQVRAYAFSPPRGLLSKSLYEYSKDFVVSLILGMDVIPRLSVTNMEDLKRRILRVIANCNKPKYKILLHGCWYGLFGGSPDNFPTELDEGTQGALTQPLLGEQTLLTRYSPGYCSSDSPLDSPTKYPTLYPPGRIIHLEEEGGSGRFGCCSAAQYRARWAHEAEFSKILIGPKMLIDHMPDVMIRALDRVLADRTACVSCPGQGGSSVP
Outline: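 Mouse DAGLβ transiently overexpressed in HEK293T. Lysate diluted to 0.3 mg/mL in 50 mM HEPES pH 7.2, 100 mM NaCl, 5 mM CaCl₂, 0.1% Triton X-100, 10% DMSO. Compound preincubated 30 min at 37 °C, then 1 μM probe for 30 min at 37 °C, SDS-PAGE and in-gel fluorescence.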

[2] = target: T2, Acylamino-acid-releasing enzyme (Mus musculus) (UniProt Q8R146); settings: Neuro2a, 3 nM
T2 sequence (whole entry): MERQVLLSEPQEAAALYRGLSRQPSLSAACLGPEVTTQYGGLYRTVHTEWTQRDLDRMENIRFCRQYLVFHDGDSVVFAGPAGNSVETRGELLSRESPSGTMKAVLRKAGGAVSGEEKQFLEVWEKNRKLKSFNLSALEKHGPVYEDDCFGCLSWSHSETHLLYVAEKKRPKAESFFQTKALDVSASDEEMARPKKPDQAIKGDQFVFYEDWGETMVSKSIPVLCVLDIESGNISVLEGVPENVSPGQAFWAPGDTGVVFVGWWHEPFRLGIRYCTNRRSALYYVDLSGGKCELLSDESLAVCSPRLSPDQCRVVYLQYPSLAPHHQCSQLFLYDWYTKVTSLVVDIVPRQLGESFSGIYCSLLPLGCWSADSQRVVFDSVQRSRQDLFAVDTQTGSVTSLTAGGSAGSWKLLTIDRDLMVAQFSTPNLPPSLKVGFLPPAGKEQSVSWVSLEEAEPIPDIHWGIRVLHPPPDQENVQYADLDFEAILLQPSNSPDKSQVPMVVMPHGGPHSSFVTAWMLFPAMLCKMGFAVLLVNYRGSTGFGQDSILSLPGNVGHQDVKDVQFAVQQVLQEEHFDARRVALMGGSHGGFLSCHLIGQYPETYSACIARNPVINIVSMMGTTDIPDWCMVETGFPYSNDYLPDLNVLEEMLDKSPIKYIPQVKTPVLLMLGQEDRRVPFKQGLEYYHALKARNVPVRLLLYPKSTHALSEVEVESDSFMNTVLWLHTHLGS

[3] = target: T3, Rhomboid-related protein 4 (Mus musculus) (UniProt Q8BHC7); settings: Neuro2a, 3 nM
T3 sequence (whole entry): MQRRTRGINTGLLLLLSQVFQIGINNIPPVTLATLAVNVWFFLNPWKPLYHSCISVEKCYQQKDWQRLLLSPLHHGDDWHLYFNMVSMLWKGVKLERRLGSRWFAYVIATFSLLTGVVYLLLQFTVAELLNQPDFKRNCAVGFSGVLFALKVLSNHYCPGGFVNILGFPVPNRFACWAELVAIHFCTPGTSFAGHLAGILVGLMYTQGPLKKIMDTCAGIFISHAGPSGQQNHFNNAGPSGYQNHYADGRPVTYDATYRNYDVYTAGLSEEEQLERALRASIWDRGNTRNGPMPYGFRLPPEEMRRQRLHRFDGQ

[4] = target: T4, Fatty-acid amide hydrolase 1 (Mus musculus) (UniProt O08914); settings: Neuro2a, 3 nM
T4 sequence (whole entry): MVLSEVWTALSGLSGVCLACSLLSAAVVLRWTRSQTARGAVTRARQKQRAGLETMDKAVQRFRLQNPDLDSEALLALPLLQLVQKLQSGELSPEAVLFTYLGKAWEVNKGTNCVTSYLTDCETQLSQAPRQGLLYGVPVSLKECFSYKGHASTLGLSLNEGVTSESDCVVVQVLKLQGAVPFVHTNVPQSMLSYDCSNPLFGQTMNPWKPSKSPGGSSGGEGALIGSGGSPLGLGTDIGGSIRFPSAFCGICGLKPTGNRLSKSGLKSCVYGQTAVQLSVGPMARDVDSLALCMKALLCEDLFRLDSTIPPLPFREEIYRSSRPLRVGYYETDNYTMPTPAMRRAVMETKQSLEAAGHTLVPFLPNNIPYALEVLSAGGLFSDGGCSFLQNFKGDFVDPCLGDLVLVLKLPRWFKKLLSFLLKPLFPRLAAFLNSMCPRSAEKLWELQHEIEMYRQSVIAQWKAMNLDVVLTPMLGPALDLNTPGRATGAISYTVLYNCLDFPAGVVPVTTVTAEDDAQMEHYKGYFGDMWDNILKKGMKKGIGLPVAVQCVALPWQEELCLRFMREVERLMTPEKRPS

[5] = target: T5, Monoacylglycerol lipase ABHD6 (Mus musculus) (UniProt Q8R2Y0); settings: Neuro2a, 3 nM
T5 sequence (whole entry): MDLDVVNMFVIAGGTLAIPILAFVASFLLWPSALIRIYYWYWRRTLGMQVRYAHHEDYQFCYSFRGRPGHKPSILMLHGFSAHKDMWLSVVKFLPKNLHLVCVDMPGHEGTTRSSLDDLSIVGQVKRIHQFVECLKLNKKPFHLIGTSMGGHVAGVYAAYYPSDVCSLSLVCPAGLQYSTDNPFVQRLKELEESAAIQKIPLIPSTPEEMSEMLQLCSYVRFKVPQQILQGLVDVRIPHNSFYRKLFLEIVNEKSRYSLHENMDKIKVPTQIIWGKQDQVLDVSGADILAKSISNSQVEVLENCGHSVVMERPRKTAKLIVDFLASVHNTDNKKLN

Row | SMILES | inhibition [1] [%] | inhibition [2] [%] | inhibition [3] [%] | inhibition [4] [%] | inhibition [5] [%]
1 | O=C(O)c1cccc(-c2ccc(-c3cn(C(=O)N4CCCCC4Cc4ccccc4)nn3)cc2)c1 (racemic) | 50 | < 50 | < 50 | < 50 | > 90
2 | O=C(N1CCCCC1c1ccccc1)n1cc(-c2ccc(-c3cccc(CO)c3)cc2)nn1 (racemic) | 0 | < 50 | < 50 | < 50 | > 90
3 | O=C(c1cccc(-c2ccc(-c3cn(C(=O)N4CCCCC4c4ccccc4)nn3)cc2)c1)N1CCCCC1 (racemic) | 0 | < 50 | < 50 | < 50 | > 80
